{"data": "Published values from different studies", "target": "cGMP-dependent protein kinase 2 (PRKG2, Homo sapiens, UniProt Q13237)", "Sequence (Q13237 1-762, as in one of the studies)": "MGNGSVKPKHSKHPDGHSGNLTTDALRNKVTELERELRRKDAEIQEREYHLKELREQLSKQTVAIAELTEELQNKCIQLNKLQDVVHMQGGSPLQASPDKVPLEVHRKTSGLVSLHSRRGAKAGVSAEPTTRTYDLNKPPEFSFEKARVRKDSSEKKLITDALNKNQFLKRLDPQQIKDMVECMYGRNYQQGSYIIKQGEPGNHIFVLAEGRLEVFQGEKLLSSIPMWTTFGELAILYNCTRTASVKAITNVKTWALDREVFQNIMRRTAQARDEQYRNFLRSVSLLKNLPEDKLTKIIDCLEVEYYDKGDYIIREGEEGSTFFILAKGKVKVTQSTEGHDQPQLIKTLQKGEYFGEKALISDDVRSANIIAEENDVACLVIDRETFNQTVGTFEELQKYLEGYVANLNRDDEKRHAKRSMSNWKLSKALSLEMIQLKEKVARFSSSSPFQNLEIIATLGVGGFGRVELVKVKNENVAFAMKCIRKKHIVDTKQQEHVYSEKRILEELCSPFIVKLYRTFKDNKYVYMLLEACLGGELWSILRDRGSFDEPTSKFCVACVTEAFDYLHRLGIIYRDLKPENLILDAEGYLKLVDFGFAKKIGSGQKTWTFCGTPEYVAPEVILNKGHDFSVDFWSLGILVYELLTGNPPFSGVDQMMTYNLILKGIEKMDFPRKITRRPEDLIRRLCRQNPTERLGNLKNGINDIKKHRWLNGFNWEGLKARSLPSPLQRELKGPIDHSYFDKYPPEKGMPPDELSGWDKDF"}
{"assay": "binding", "setting": "1 µM", "remaining binding [%]": 100, "SMILES": "CN(c1nccc(-c2cnn3ncccc23)n1)C1CC1"}
{"assay": "binding, competition with immobilised ligand", "setting": "1 µM", "remaining binding [%]": 54, "SMILES": "O=C(NCCCN1CCOCC1)c1ccc(Nc2ncc(Cl)c(-c3ccc(Cl)s3)n2)cc1"}
{"assay": "binding, competition with immobilised ligand", "setting": "1 µM", "remaining binding [%]": 91, "SMILES": "O=C(Nc1c[nH]nc1C(=O)NC1CCNCC1)c1cc(F)cc(F)c1"}
{"assay": "binding", "setting": "1 µM", "remaining binding [%]": 100, "SMILES": "N[C@@H]1CCN(c2nccc(-c3cnn4ncccc34)n2)C1"}
{"assay": "binding, competition with immobilised ligand", "setting": "1 µM", "remaining binding [%]": 13, "SMILES": "O=C(c1ccc(Nc2ncc(Cl)c(-c3cc4ccccc4s3)n2)cc1)N1CCC(N2CCCC2)CC1"}
{"assay": "cell-free assay, competition with immobilised ligand", "setting": "1 µM", "remaining binding [%]": 86, "SMILES": "CCS(=O)(=O)c1cc2cc(C[C@@](O)(CC(C)(C)c3ccc(F)cc3C(N)=O)C(F)(F)F)[nH]c2cn1"}
{"assay": "binding", "setting": "1 µM", "remaining binding [%]": 100, "SMILES": "CN(C)c1nccc(-c2cnn3ncccc23)n1"}
{"assay": "cell-free assay, competition with immobilised ligand", "setting": "1 µM", "remaining binding [%]": 100, "SMILES": "CN(C)C(=O)Cn1cc(-c2nc(C3(c4ccc(-c5cnc(N)nc5)cc4)CC3)no2)cn1"}
{"assay": "binding", "setting": "1 µM", "remaining binding [%]": 93, "SMILES": "F[C@@H]1CCN(c2nccc(-c3cnn4ncccc34)n2)C1"}
{"assay": "binding, competition with immobilised ligand", "setting": "1 µM", "remaining binding [%]": 92, "SMILES": "COc1cnc(Nc2cccc(S(N)(=O)=O)c2)nc1N1CCN(c2ccccc2)CC1"}
{"assay": "binding, competition with immobilised ligand", "setting": "10 µM", "remaining binding [%]": 74, "SMILES": "c1cncc(-c2cccc(Nc3nccc(NC4CCCCC4)n3)c2)c1"}
{"assay": "cell-free assay, competition with immobilised ligand", "setting": "1 µM", "remaining binding [%]": 100, "SMILES": "CCC(=O)N[C@H]1CC[C@@H](C(=O)N(C)c2ccc(-c3nc4ccccc4o3)cc2)C1"}
{"assay": "binding, competition with immobilised ligand", "setting": "1 µM", "remaining binding [%]": 42, "SMILES": "O=C(c1ccc(Nc2ncc(Cl)c(-c3ccc(Cl)s3)n2)cc1)N1CCC(N2CCCC2)CC1"}
{"assay": "cell-free assay, competition with immobilised ligand", "setting": "1 µM", "remaining binding [%]": 85, "SMILES": "O=C1CCc2cc(Nc3cc(OC4CCOCC4)c([N+](=O)[O-])cc3Cl)ccc2N1"}
{"assay": "binding", "setting": "1 µM", "remaining binding [%]": 82, "SMILES": "c1cnn2ncc(-c3ccnc(N4CCC45COC5)n3)c2c1"}
{"assay": "binding, competition with immobilised ligand", "setting": "1 µM", "remaining binding [%]": 100, "SMILES": "CNC(=O)[C@@H]1CC[C@@H](n2c(-c3ccc4cnccc4c3)nc3ccc(C(=O)NCc4cccc(C(N)=O)c4)cc32)C1"}
{"assay": "cell-free assay, competition with immobilised ligand", "setting": "1 µM", "remaining binding [%]": 100, "SMILES": "C[C@H](c1ccc(F)cc1)N(Cc1cccc(C(=O)O)c1)C(=O)c1cnc2ccccc2c1"}
{"assay": "binding, competition with immobilised ligand", "setting": "0.1 µM", "remaining binding [%]": 73, "SMILES": "C[C@@H](c1ccc(-n2cnc3c(N)ncnc32)cc1)N1CCc2nn(C)c(Cc3ccccc3)c2C1=O"}
{"assay": "cell-free assay, competition with immobilised ligand", "setting": "1 µM", "remaining binding [%]": 84, "SMILES": "Nc1cnc(N2CCc3cc(S(=O)(=O)Nc4c(F)cc(Cl)cc4F)cc(N4CCCC4=O)c32)nc1"}
{"assay": "binding", "setting": "1 µM", "remaining binding [%]": 100, "SMILES": "COc1ccnn2ncc(-c3ccnc(N(C)C)n3)c12"}
{"assay": "cell-free assay, competition with immobilised ligand", "setting": "1 µM", "remaining binding [%]": 100, "SMILES": "CO[C@@H](C)c1c(Nc2ccc([C@H](N(C)C(=O)C3CCS(=O)(=O)CC3)C(F)(F)F)cc2)cnc2cc(Cl)nn12"}
{"assay": "binding", "setting": "1 µM", "remaining binding [%]": 81, "SMILES": "C[C@@H]1CCN(c2nccc(-c3cnn4ncccc34)n2)C1"}
